Experimental data: ChEMBL document CHEMBL1140479, “NO donors. Part 16: investigations on structure-activity relationships of organic mononitrates reveal 2-nitrooxyethylammoniumnitrate as a high potent vasodilator” (Bioorg Med Chem Lett, 2007)

Test: Vasodilatory effect in pig pulmonary artery assessed as inhibition of PGF2-alpha-induced contraction
Assay type: functional, tissue-based, Sus scrofa
Settings: for pD2: Sus scrofa
Method in brief: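 Porcine lungs from slaughterhouse; small pulmonary artery branches cut into rings (2–3 mm long, 1.5–2 mm diameter), tension measured in organ baths. Rings precontracted with PGF2α; test compounds added cumulatively at contraction plateau (up to 1 mM), DMSO as solvent. Endothelium checked by 10 nM bradykinin relaxation; denuded rings by gentle rubbing, pretreated with 0.2 mM L-NAME. Potency expressed as pD2.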

Row | SMILES | EC50 [µM] | pD2
1 | CC(O[N+](=O)[O-])C(=O)c1ccccc1 (stereo unspecified) | 1.54 | 5.81
2 | O=[N+]([O-])O[C@H]1CO[C@H]2[C@@H]1OC[C@H]2O[N+](=O)[O-] [ISOSORBIDE DINITRATE] | 0.424 | 6.37
3 | O=[N+]([O-])OCCS(=O)(=O)O | 33.5 | 4.48
4 | CC(C)CO[N+](=O)[O-] | 87.7 | 4.01
5 | COC(=O)CCO[N+](=O)[O-] | 1.03 | 5.99
6 | NCCO[N+](=O)[O-] [AMINOETHYL NITRATE] | 0.0315 | 7.5
7 | O=[N+]([O-])OCC(CO[N+](=O)[O-])O[N+](=O)[O-] [NITROGLYCERIN] | 0.0356 | 7.44
8 | O=C(O)CCO[N+](=O)[O-] | 9.56 | 5.02
9 | CC(C)(CO[N+](=O)[O-])C(=O)O | 14.7 | 4.83
10 | CCCCO[N+](=O)[O-] | 141 | 3.85
11 | O=[N+]([O-])OC1COC2C(O)COC12 (stereo unspecified) | 33.2 | 4.48
12 | O=[N+]([O-])OCc1ccccc1 | 0.412 | 6.34
13 | O=[N+]([O-])OCC(CO)(CO)CO [PENTAERYTHRITYL MONONITRATE] | 72.5 | 4.14
